These results are taken from publication PMC3561764 (Nature, 2007).

No end group written: not given here.

For assay [1], the system named is EGFR kinase domain attached to lipid vesicles. Briefly: vesicle-based kinase assay. Format: biochemical. The conditions noted are these: wild type kinase 3.5 μM, substrate peptide 1 mM, Fig. 2c. The gist of the method:
(§1)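 Wild-type EGFR kinase domain assayed either free in solution at 14 μM, or tethered to lipid vesicles at 3.5 μM. Vesicle tethering raises the local kinase concentration and promotes asymmetric dimer formation. Substrate peptide was held at 1 mM in all runs. Activity is reported as initial velocity normalised by kinase concentration.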

The subject of a further assay is EGFR kinase domain. Briefly: crystal structures of EGFR kinase domain/Mig6 peptide complexes. The assay is classed as binding. The conditions noted are these: 25-residue epitope, residues 337–361.
In assay [2] the test system is EGFR kinase domain K799E mutant. The assay can be described thus: interaction with K799E mutant kinase domain. The assay is classed as binding. Particulars: Supplemental Figure 5.
The target in assay [3] is wild type EGFR kinase domain (Homo sapiens, UniProt P00533). The assay can be described thus: kinase assay in solution, wild type. Format: biochemical. The conditions noted are these: kinase 14 μM, substrate peptide 1 mM, Fig. 3b. The gist of the method: as §1
In assay [4] the test system is EGFR. The conditions noted are these: mouse skin; ref [8]; cited from earlier work.
The subject of assay [5] is EGFR. The conditions noted are these: ref [3],[5],[12]; cited from earlier work.
Assay [6] has as its target EGFR kinase domain, wild type (UniProt P00533 696-1022). Briefly: fluorescence polarisation.

“25-residue peptide: 25-residue peptide (residues 340–364), which lacks 3 residues in the N-terminal portion of Mig6^segment 1”: in assay [1], the “inhibition of the kinase domain attached to lipid vesicles, in words” value was “much less potent”.

On to “Mig6^segment 1: 25-residue epitope of Mig6 sufficient for binding to the EGFR kinase domain (residues 337–361)”, for which, in the assay on EGFR kinase domain, the “binding to the EGFR kinase domain (crystal structures)” value is given as “sufficient for binding to the EGFR kinase domain”. Also, in assay [2], the “effect of K799E kinase mutation on interaction with Mig6^segment 1” value is reported as “does not affect the conformation of the kinase domain or its interaction”.

B1: Mig6^segment 1–2 (Y358A) (peptide, UniProt Q9UJM3 336-412, looked up, variant M346L Y358A)
chain: KSLPSYLNGVLPPTQSFAPDPKAVSSKALQRQNSEGSASKVPCILPIIENGKKVSSTHYYLLPERPPYLDKYEKFFR
Take B1: the “inhibition of basal activity of wild type kinase domain in solution, in words” value in assay [3] is “does not show any inhibition”.

B2: Mitogen-induced gene 6 (protein, UniProt Q9UJM3 1-462, looked up)
chain: MSIAGVAAQEIRVPLKTGFLHNGRAMGNMRKTYWSSRSEFKNNFLNIDPITMAYSLNSSAQERLIPLGHASKSAPMNGHCFAENGPSQKSSLPPLLIPPSENLGPHEEDQVVCGFKKLTVNGVCASTPPLTPIKNSPSLFPCAPLCERGSRPLPPLPISEALSLDDTDCEVEFLTSSDTDFLLEDSTLSDFKYDVPGRRSFRGCGQINYAYFDTPAVSAADLSYVSDQNGGVPDPNPPPPQTHRRLRRSHSGPAGSFNKPAIRISNCCIHRASPNSDEDKPEVPPRVPIPPRPVKPDYRRWSAEVTSSTYSDEDRPPKVPPREPLSPSNSRTPSPKSLPSYLNGVMPPTQSFAPDPKYVSSKALQRQNSEGSASKVPCILPIIENGKKVSSTHYYLLPERPPYLDKYEKFFREAEETNGGAQIQPLPADCGISSATEKPDSKTKMDLGGHVKRKHLSYVVSP
modifications: full-length C-terminal Myc tag
As to B2, the “inhibition of EGFR-mediated signals” value with EGFR [4] is “inhibits EGFR-mediated signals in mouse skin”. In addition, the “binding to activated EGFR compared with unliganded receptor” value with EGFR [5] is recorded as “bind more tightly to activated EGFR than to the unliganded receptor”.

As for SPKSLPSYLNGVLPPTQSFAPDPKYVSSKA (peptide, UniProt Q9UJM3 334-363, looked up, also: fluorescein label, position not given here) [30-residue fluorescein-labeled Mig6 peptide (residues 334–363) M346L], the binding result in assay [6] is “binds”.
